# pEC50: −log10 of the molar value.
# Experiments:
# [1] = Cytotoxicity against human HeLa67 cell after 3 days by XTT assay; type: cell-based; conditions: HeLa67 cells
# How it was run: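 HeLa67 cells treated in parallel with the antiviral assay. Viability read by XTT three days after compound addition. Values are means of two or more experiments unless noted otherwise.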
# [2] = test system: Human immunodeficiency virus 1; assay: Antiviral activity against HIV1 infected human HeLa67 cells coexpressing JRFL-LUCENV after 3 days by luciferase reporter assay; type: functional, organism-based; conditions: Human immunodeficiency virus 1, HeLa67, 72 h
# How it was run: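 JRFL-Luc ΔEnv pseudotyped virus, titered by serial dilution on HeLa67 cells (CD4+/CCR5+). Fourfold serial dilutions of compound added to infected cells at the time of infection. Luciferase activity read after three days and compared with no-compound controls to derive EC50. Values are means of two or more experiments.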
Compound,CC50 at 72 h [1],pEC50 [2]
O=C(C(=O)N1CCN(C(=O)c2ccccc2)CC1)c1c[nH]c2cccc(F)c12,> 300 µM,
O=C(C(=O)N1CCN(C(=O)c2c(F)cccc2F)CC1)c1c[nH]c2ccccc12,> 300 µM,5.17
O=C(C(=O)N1CCN(C(=O)c2ccco2)CC1)c1c[nH]c2cccc(F)c12,> 300 µM,8.27
O=C(C(=O)N1CCN(C(=O)c2ccc(Cl)c(Cl)c2)CC1)c1c[nH]c2ccccc12,123 µM,4.84
O=C(C(=O)N1CCN(C(=O)c2cccc(Cl)c2F)CC1)c1c[nH]c2ccccc12,> 300 µM,5.46
O=C(C(=O)N1CCN(C(=O)Cc2ccccc2)CC1)c1c[nH]c2ccccc12,> 300 µM,< 4.00
O=C(C(=O)N1CCN(C(=O)c2ccc(Br)cc2)CC1)c1c[nH]c2ccccc12,> 240 µM,4.52
O=C(C(=O)N1CCN(C(=O)c2occc2Br)CC1)c1c[nH]c2cccc(F)c12,236 µM,8.85
O=C(C(=O)N1CCN(C(=O)c2c[nH]cn2)CC1)c1c[nH]c2cccc(F)c12,> 300 µM,5.91
O=C(C(=O)N1CCN(C(=O)c2ccccc2Br)CC1)c1c[nH]c2ccccc12,> 300 µM,4.98
O=C(C(=O)N1CCN(C(=O)c2ccc(O)cc2)CC1)c1c[nH]c2ccccc12,136 µM,5.60
O=C(C(=O)N1CCN(C(=O)c2sccc2Br)CC1)c1c[nH]c2cccc(F)c12,69.7 µM,8.49
O=C(C(=O)N1CCN(C(=O)c2cc(F)c(F)cc2F)CC1)c1c[nH]c2ccccc12,> 300 µM,4.44
O=C(C(=O)N1CCN(C(=O)c2ccccc2Cl)CC1)c1c[nH]c2ccccc12,> 300 µM,4.46
O=C(C(=O)N1CCN(C(=O)c2ccc(F)cc2)CC1)c1c[nH]c2ccccc12,280 µM,5.05
O=C(C(=O)N1CCN(C(=O)c2cc(F)c(F)c(F)c2)CC1)c1c[nH]c2ccccc12,> 300 µM,4.26
O=C(C(=O)N1CCN(C(=O)C2CCCCC2)CC1)c1c[nH]c2ccccc12,> 300 µM,5.46
COc1ccccc1C(=O)N1CCN(C(=O)C(=O)c2c[nH]c3ccccc23)CC1,> 300 µM,< 5.00
Cc1ccc(C(=O)N2CCN(C(=O)C(=O)c3c[nH]c4ccccc34)CC2)cc1,> 99 µM,5.08
O=C(C(=O)N1CCN(C(=O)c2cscn2)CC1)c1c[nH]c2cccc(F)c12,> 250 µM,8.06

Compound,CC50 at 72 h [1],pEC50 [2]
Cc1ccncc1C(=O)N1CCN(C(=O)C(=O)c2c[nH]c3ccccc23)CC1,> 300 µM,4.06
O=C(C(=O)N1CCN(C(=O)c2ccccn2)CC1)c1c[nH]c2cccc(F)c12,> 300 µM,8.35
O=C(C(=O)N1CCN(C(=O)c2ccsc2)CC1)c1c[nH]c2cccc(F)c12,> 300 µM,9.40
O=C(C(=O)N1CCN(C(=O)c2cccnc2)CC1)c1c[nH]c2cccc(F)c12,> 300 µM,6.81
O=C(C(=O)N1CCN(C(=O)c2ccccc2O)CC1)c1c[nH]c2ccccc12,194 µM,5.44
O=C(C(=O)N1CCN(C(=O)c2ccc(F)c(F)c2)CC1)c1c[nH]c2ccccc12,> 300 µM,5.08
O=C(C(=O)N1CCN(C(=O)c2ccno2)CC1)c1c[nH]c2cccc(F)c12,> 300 µM,6.81
O=C(C(=O)N1CCN(C(=O)c2ccccn2)CC1)c1c[nH]c2ccccc12,> 300 µM,5.81
O=C(C(=O)N1CCN(C(=O)c2cccs2)CC1)c1c[nH]c2cccc(F)c12,> 300 µM,9.15
O=C(C(=O)N1CCN(C(=O)c2cccc(Br)c2)CC1)c1c[nH]c2ccccc12,76 µM,5.17
COc1cccc(C(=O)N2CCN(C(=O)C(=O)c3c[nH]c4ccccc34)CC2)c1,> 300 µM,< 4.25
O=C(C(=O)N1CCN(C(=O)c2c(F)cc(F)cc2F)CC1)c1c[nH]c2ccccc12,> 300 µM,< 4.27
O=C(C(=O)N1CCN(C(=O)Cc2ccccc2)CC1)c1c[nH]c2cccc(F)c12,> 300 µM,< 4.30
O=C(C(=O)N1CCN(C(=O)c2cccc(Cl)c2Cl)CC1)c1c[nH]c2ccccc12,235 µM,4.74
O=C(C(=O)N1CCN(C(=O)CC2CCCCC2)CC1)c1c[nH]c2ccccc12,158 µM,< 4.00
CN(C)c1ccccc1C(=O)N1CCN(C(=O)C(=O)c2c[nH]c3ccccc23)CC1,89 µM,< 6.30
O=C(C(=O)N1CCN(C(=O)c2ccc(Cl)cc2Cl)CC1)c1c[nH]c2ccccc12,111 µM,4.43
Cc1ccsc1C(=O)N1CCN(C(=O)C(=O)c2c[nH]c3cccc(F)c23)CC1,260 µM,7.76
COc1ccc(C(=O)N2CCN(C(=O)C(=O)c3c[nH]c4ccccc34)CC2)cc1,129 µM,4.52
O=C(C(=O)N1CCN(C(=O)c2cccc(F)c2)CC1)c1c[nH]c2ccccc12,200 µM,5.56

Compound,CC50 at 72 h [1],pEC50 [2]
O=C(C(=O)N1CCN(C(=O)c2cccc3ccccc23)CC1)c1c[nH]c2ccccc12,> 300 µM,< 4.00
O=C(C(=O)N1CCN(C(=O)c2cccc(Cl)c2)CC1)c1c[nH]c2ccccc12,117 µM,4.76
O=C(C(=O)N1CCN(C(=O)c2ccccc2F)CC1)c1c[nH]c2ccccc12,101 µM,6.41
O=C(C(=O)N1CCN(C(=O)c2ccncc2)CC1)c1c[nH]c2cccc(F)c12,> 205 µM,7.63
CN(C)c1ccc(C(=O)N2CCN(C(=O)C(=O)c3c[nH]c4ccccc34)CC2)cc1,> 300 µM,< 4.00
N#Cc1ccoc1C(=O)N1CCN(C(=O)C(=O)c2c[nH]c3cccc(F)c23)CC1,187 µM,8.15
O=C(C(=O)N1CCN(C(=O)c2sccc2Cl)CC1)c1c[nH]c2cccc(F)c12,50.5 µM,7.92
O=C(C(=O)N1CCN(C(=O)c2ccc(Cl)cc2)CC1)c1c[nH]c2ccccc12,92 µM,4.18
CN(C)c1cccc(C(=O)N2CCN(C(=O)C(=O)c3c[nH]c4ccccc34)CC2)c1,230 µM,< 6.30
CC(C)(C)c1ccc(C(=O)N2CCN(C(=O)C(=O)c3c[nH]c4ccccc34)CC2)cc1,31 µM,5.05
O=C(C(=O)N1CCN(C(=O)c2ccoc2)CC1)c1c[nH]c2cccc(F)c12,> 300 µM,7.69
O=C(C(=O)N1CCN(C(=O)c2occc2Cl)CC1)c1c[nH]c2cccc(F)c12,250 µM,8.51
O=C(C(=O)N1CCN(C(=O)c2cc[nH]n2)CC1)c1c[nH]c2cccc(F)c12,> 300 µM,7.14
Cc1nc(C(=O)N2CCN(C(=O)C(=O)c3c[nH]c4cccc(F)c34)CC2)cs1,> 300 µM,7.64
O=C(C(=O)N1CCN(C(=O)c2cc(F)c(F)c(F)c2F)CC1)c1c[nH]c2ccccc12,> 300 µM,< 4.00
O=C(C(=O)N1CCN(C(=O)c2ccc(F)cc2F)CC1)c1c[nH]c2ccccc12,> 300 µM,5.22
CCCc1ccc(C(=O)N2CCN(C(=O)C(=O)c3c[nH]c4ccccc34)CC2)cc1,48 µM,4.09
O=C(C(=O)N1CCN(C(=O)c2cccnc2)CC1)c1c[nH]c2ccccc12,> 300 µM,5.38

# Reference: ChEMBL document CHEMBL1155306, “Inhibitors of HIV-1 attachment. Part 3: A preliminary survey of the effect of structural variation of the benzamide moiety on antiviral activity” (Bioorg Med Chem Lett, 2009)
